# Measured values published in ChEMBL document CHEMBL1155251, “Efficient synthesis of the first betulonic acid-acetylene hybrids and their hepatoprotective and anti-inflammatory activity” (2009).
# The source made the active and inactive calls. The rule behind the calls is not given here.
# Assays:
# Mus musculus [1] = experiment: Hepatoprotective activity against CCL4-induced hepatitis in mouse assessed as thiobarbiturate relative substance level at 100 mg/kg, po administered 1 hr prior to CCL4 challenge (reference value: 1.63+/- 0.24 ucat/L); assay type: functional
# Procedure, shortened: (§1)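 Outbred male mice (22–25 g). Acute hepatitis induced by single oral 25% CCl4 in sunflower oil. Compounds given orally as water–Tween-80 suspension 1 h before induction; controls got vehicle. At least ten animals per group. Next day, serum ALP, ALT and AST measured with standard kits; TBARS measured by an established procedure.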
# Mus musculus [2] = experiment: Hepatoprotective activity against CCL4-induced hepatitis in mouse assessed as aspartate amino transferase level at 100 mg/kg, po administered 1 hr prior to CCL4 challenge (reference value: 5.23+/- 0.76 ucat/L); assay type: functional; procedure, shortened: as §1
# Mus musculus [3] = experiment: Hepatoprotective activity against CCL4-induced hepatitis in mouse assessed as […] level at 100 mg/kg, po administered 1 hr prior to CCL4 challenge (reference value: 5.04+/- 0.72 ucat/L); assay type: functional; procedure, shortened: as §1
# Mus musculus [4] = experiment: Hepatoprotective activity against CCL4-induced hepatitis in mouse assessed as alkaline phosphatase level at 100 mg/kg, po administered 1 hr prior to CCL4 challenge (reference value: 18.27+/- 1.42 ucat/L); assay type: functional; procedure, shortened: as §1
# Mus musculus [5] = experiment: Hepatoprotective activity against CCL4-induced hepatitis in mouse assessed as alkaline phosphatase level at 50 mg/kg, po administered 1 hr prior to CCL4 challenge (reference value: 18.27+/- 1.42 ucat/L); assay type: functional; procedure, shortened: as §1
# Mus musculus [6] = experiment: Hepatoprotective activity against CCL4-induced hepatitis in mouse assessed as […] level at 50 mg/kg, po administered 1 hr prior to CCL4 challenge (reference value: 5.04+/- 0.72 ucat/L); assay type: functional; procedure, shortened: as §1
# Mus musculus [7] = experiment: Hepatoprotective activity against CCL4-induced hepatitis in mouse assessed as thiobarbiturate relative substance level at 50 mg/kg, po administered 1 hr prior to CCL4 challenge (reference value: 1.63+/- 0.24 ucat/L); assay type: functional; procedure, shortened: as §1
# Mus musculus [8] = experiment: Antiinflammatory activity against carrageenan-induced paw edema in mouse assessed as decrease in index of hind paw edema at 20 mg/kg, po administered 1 hr prior to carrageenan challenge; assay type: functional, organism-based; parameters: dose 20 mg/kg
# Procedure, shortened: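 Outbred male mice (22–25 g), ad libitum food/water. Dosed orally at 20 mg/kg as aqueous-Tween suspension 1 h before carrageenan; controls got water–Tween. Killed by cervical dislocation 5 h after phlogogen; hind paws cut at ankle and weighed. Edema index = (treated − untreated paw weight)/untreated paw weight.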
# Mus musculus [9] = experiment: Hepatoprotective activity against CCL4-induced hepatitis in mouse assessed as aspartate amino transferase level at 50 mg/kg, po administered 1 hr prior to CCL4 challenge (reference value: 5.23+/- 0.76 ucat/L); assay type: functional; procedure, shortened: as §1
# Mus musculus [10] = experiment: Hepatoprotective activity against CCL4-induced hepatitis in mouse assessed as thiobarbiturate relative substance level at 20 mg/kg, po administered 1 hr prior to CCL4 challenge (reference value: 1.63+/- 0.24 ucat/L); assay type: functional; procedure, shortened: as §1
# Mus musculus [11] = experiment: Hepatoprotective activity against CCL4-induced hepatitis in mouse assessed as alkaline phosphatase level at 20 mg/kg, po administered 1 hr prior to CCL4 challenge (reference value: 18.27+/- 1.42 ucat/L); assay type: functional; procedure, shortened: as §1
# Mus musculus [12] = experiment: Hepatoprotective activity against CCL4-induced hepatitis in mouse assessed as […] level at 20 mg/kg, po administered 1 hr prior to CCL4 challenge (reference value: 5.04+/- 0.72 ucat/L); assay type: functional; procedure, shortened: as §1
# Mus musculus [13] = experiment: Hepatoprotective activity against CCL4-induced hepatitis in mouse assessed as aspartate amino transferase level at 20 mg/kg, po administered 1 hr prior to CCL4 challenge (reference value: 5.23+/- 0.76 ucat/L); assay type: functional; procedure, shortened: as §1
SMILES,Activity (Mus musculus [5]),Activity (Mus musculus [6]),Activity (Mus musculus [7]),Activity (Mus musculus [8]),Activity (Mus musculus [9]),also measured
O=C1c2c(O)cc(O)cc2O[C@H](c2ccc(O)c(O)c2)[C@H]1O [(+)-TAXIFOLIN],,,,,,Activity (Mus musculus [1]): 1.42 µmol/L; Activity (Mus musculus [2]): 3.88 ucat/L; Activity (Mus musculus [3]): 3.63 ucat/L; Activity (Mus musculus [4]): 11.31 ucat/L
C=C(C)[C@@H]1CC[C@]2(C(=O)Nc3ccc(C#CCN4CCOCC4)cc3)CC[C@]3(C)[C@H](CC[C@@H]4[C@@]5(C)CCC(=O)C(C)(C)[C@@H]5CC[C@]43C)[C@@H]12,14.28 ucat/L,3.48 ucat/L,3.21 µmol/L,Active,5.25 ucat/L,
C=C(C)[C@@H]1CC[C@]2(C(=O)Nc3ccc(C#CCN4CCCCC4)cc3)CC[C@]3(C)[C@H](CC[C@@H]4[C@@]5(C)CCC(=O)C(C)(C)[C@@H]5CC[C@]43C)[C@@H]12,12.8 ucat/L,3.08 ucat/L,1.06 µmol/L,Active,3.25 ucat/L,
C=C(C)[C@@H]1CC[C@]2(C(=O)Nc3ccc(I)cc3)CC[C@]3(C)[C@H](CC[C@@H]4[C@@]5(C)CCC(=O)C(C)(C)[C@@H]5CC[C@]43C)[C@@H]12,,,,inactive,,Activity (Mus musculus [10]): 2.03 µmol/L; Activity (Mus musculus [11]): 10.27 ucat/L; Activity (Mus musculus [12]): 2.75 ucat/L; Activity (Mus musculus [13]): 3.09 ucat/L
COc1ccc2c(c1)c(CC(=O)O)c(C)n2C(=O)c1ccc(Cl)cc1,,,,Active,,
